ChEMBL document CHEMBL4382270, “Total Synthesis and Biological Evaluation of Sericetin for Protection against Cisplatin-Induced Acute Kidney Injury” (J Nat Prod, 2018)
Calls of active or inactive are those of the source. The rule behind the calls is not given here.

Columns and labels:
[1] = Renal toxicity in Sprague-Dawley rat assessed as histopathological changes in kidney at 1 mg/kg administered once daily for 6 days by H and E staining based light microscopic analysis; format: organism-based; conditions: in vivo, 144 h
How it was run: (§1)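 Male Sprague-Dawley rats (200 ± 10 g) given test agent alone at 1 mg/kg in 5% DMSO/0.9% saline, once and then daily for 5 further days. Killed on day 7. Serum BUN and creatinine measured by clinical chemistry, and kidneys examined by H&E histology.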

NRK-52E [2] = assay: Protection against cisplatin-induced cytotoxicity in rat NRK-52E cells assessed as increase in cell viability at 20 uM after 24 hrs by MTT assay; format: functional, cell-based
How it was run: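 NRK52E cells given test agent at 20 μM for 24 h, with or without cisplatin 30 μM. Vehicle is DMSO at 0.2% final. Viability read by MTT. Mean ± SEM, N = 3.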

NRK-52E [3] = assay: Protection against cisplatin-induced cell damage in rat NRK-52E cells assessed as reversal of mitochondrial membrane potential loss at 10 uM after 24 hrs by JC1 staining based fluorescence microscopic analysis; format: functional
How it was run: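 After 24 h of cisplatin 30 μM with or without test agent 10 μM, NRK-52E cells stained with JC-1 and imaged by fluorescence microscopy. Red (aggregate) and green (monomer) signals quantified by ROI. Mean ± SEM, N = 3.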

NRK-52E [4] = assay: Protection against cisplatin-induced cytotoxicity in rat NRK-52E cells assessed as improvement in morphological changes after 24 hrs by microscopic analysis; format: functional, cell-based
How it was run: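 Cells (NRK-52E) exposed to test agent at 0, 1, 10 or 50 μM plus cisplatin 30 μM for 24 h. Morphology then examined by light microscopy.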

Rattus norvegicus [5] = assay: Protection against cisplatin-induced acute liver injury in Sprague-Dawley rat assessed as restoration of serum creatinine levels at 1 mg/kg pretreated for 24 hrs followed by cisplatin challenge and subsequent qd dosing for 5 days measured 7 days post cisplatin challenge; format: functional, organism-based; conditions: in the assay text read “acute kidney injury” for “acute liver injury”
How it was run: (§2)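 Male Sprague-Dawley rats (200 ± 10 g) received a single ip cisplatin dose of 6 mg/kg in saline. Test agent 1 mg/kg in 5% DMSO/0.9% saline given once 24 h before cisplatin, then daily for 5 days. Sacrifice on day 7. Read-outs: serum BUN and creatinine by clinical chemistry, kidney H&E histology, and cleaved caspase-3 by Western blot of kidney homogenate. N = 6/group.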

NRK-52E [6] = assay: Protection against cisplatin-induced cytotoxicity in rat NRK-52E cells assessed as increase in cell viability after 24 hrs by MTT assay; format: functional, cell-based
How it was run: (§3)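 NRK-52E rat renal tubular epithelial cells (ATCC) exposed to test agent at 0, 1, 10 or 50 μM for 24 h, with or without cisplatin 30 μM (PBS stock). Viability measured by MTT. Mean ± SEM, N = 3.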

NRK-52E [7] = assay: Cytotoxicity against rat NRK-52E cells assessed as effect on cell viability at 1 to 50 uM after 24 hrs by MTT assay; format: cell-based; how it was run: as §3
Rattus norvegicus [8] = assay: Protection against cisplatin-induced […] in Sprague-Dawley rat assessed as reversal of histopathological changes in kidney at 1 mg/kg pretreated for 24 hrs followed by cisplatin challenge and subsequent qd dosing for 5 days measured 7 days post cisplatin challenge by H and E staining based light microscopic analysis; format: functional, organism-based; how it was run: as §2
[9] = Renal toxicity in Sprague-Dawley rat assessed as change in serum BUN levels at 1 mg/kg administered once daily for 6 days; format: organism-based; conditions: in vivo, 144 h; how it was run: as §1
Rattus norvegicus [10] = assay: Protection against cisplatin-induced […] in Sprague-Dawley rat assessed as reduction in cleaved caspase-3 level in kidneys at 1 mg/kg pretreated for 24 hrs followed by cisplatin challenge and subsequent qd dosing for 5 days measured 7 days post cisplatin challenge by Western blot analysis; format: functional, organism-based; how it was run: as §2
[11] = Renal toxicity in Sprague-Dawley rat assessed as change in serum creatinine levels at 1 mg/kg administered once daily for 6 days; format: organism-based; conditions: in vivo, 144 h; how it was run: as §1
Rattus norvegicus [12] = assay: Protection against cisplatin-induced acute liver injury in Sprague-Dawley rat assessed as restoration of serum BUN levels at 1 mg/kg pretreated for 24 hrs followed by cisplatin challenge and subsequent qd dosing for 5 days measured 7 days post cisplatin challenge; format: functional, organism-based; conditions: in the assay text read “acute kidney injury” for “acute liver injury”; how it was run: as §2
NRK-52E [13] = assay: Protection against cisplatin-induced apoptosis in rat NRK-52E cells assessed as reduction in cleaved caspase-3 level at 10 uM after 24 hrs by Western blot analysis; format: functional, cell-based
How it was run: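 NRK-52E cells given cisplatin 30 μM with or without test agent 10 μM for 24 h. Cleaved (active) caspase-3 detected by Western blot and quantified by densitometry. Mean ± SEM, N = 3.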

NRK-52E [14] = assay: Protection against cisplatin-induced cell damage in rat NRK-52E cells assessed as reduction in reactive oxygen species generation at 10 uM after 24 hrs by DCF staining based fluorescence microscopic analysis; format: functional
How it was run: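 NRK-52E cells co-treated with cisplatin 30 μM and test agent 10 μM for 24 h. ROS stained with CM-H2DCFDA (DCF) and imaged by fluorescence. Percent ROS derived from DCF signal by region-of-interest quantitation. Mean ± SEM, N = 3.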

For `CC(C)=CCOc1c2c(cc3oc(-c4ccccc4)c(OCc4ccccc4)c(=O)c13)OC(C)(C)C=C2`, the Activity [1] was “Non-Toxic”, the Activity (NRK-52E [2]) was “Active” and the Activity (NRK-52E [3]) was “Active”. The Activity (NRK-52E [4]) was “Dose-dependent effect”, the Activity (Rattus norvegicus [5]) was “Active” and the Activity (NRK-52E [6]) was “Dose-dependent effect”. For the same compound, the Activity (NRK-52E [7]) was “Non-Toxic”, the Activity (Rattus norvegicus [8]) was “Active” and the Activity [9] was “Non-Toxic”. The Activity (Rattus norvegicus [10]) was “Active”, the Activity [11] was “Non-Toxic” and the Activity (Rattus norvegicus [12]) was “Active”. The Activity (NRK-52E [13]) was “Active” and the Activity (NRK-52E [14]) was “Active”.
